Data: ChEMBL document CHEMBL3045048, “Synthesis and antifungal action of new tricyclazole analogues” (2004)
Activity calls are given as the source filed them. The calls are words filed in the database; no cut-off is given here.

Key:
Botrytis cinerea [1] = experiment: microbe, parasite or virus in culture; assay type: functional; conditions: 120 h, read-out: GI
Botrytis cinerea [2] = experiment: microbe, parasite or virus in culture; assay type: functional; conditions: 120 h, read-out: GI; remark: listed apart in the source
Botrytis cinerea [3] = experiment: microbe, parasite or virus in culture; assay type: functional; conditions: 120 h, read-out: GI; remark: listed apart in the source
Pyricularia grisea [4] = experiment: microbe, parasite or virus in culture; assay type: functional; conditions: 120 h, read-out: GI
Pyricularia grisea [5] = experiment: microbe, parasite or virus in culture; assay type: functional; conditions: 120 h, read-out: GI; remark: listed apart in the source
Botrytis cinerea [6] = experiment: microbe, parasite or virus in culture; assay type: functional; conditions: 120 h, read-out: GI; remark: listed apart in the source
Pyricularia grisea [7] = experiment: microbe, parasite or virus in culture; assay type: functional; conditions: 120 h, read-out: GI; remark: listed apart in the source
Pyricularia grisea [8] = experiment: microbe, parasite or virus in culture; assay type: functional; conditions: 120 h, read-out: GI; remark: listed apart in the source
Sclerotinia minor [9] = experiment: microbe, parasite or virus in culture; assay type: functional; conditions: 120 h, read-out: GI
Trichoderma harzianum [10] = experiment: microbe, parasite or virus in culture; assay type: functional; conditions: (Pers.)-Tul, 120 h, read-out: GI
Penicillium italicum [11] = experiment: microbe, parasite or virus in culture; assay type: functional; conditions: ATCC 48952, 120 h, read-out: GI
Sclerotinia minor [12] = experiment: microbe, parasite or virus in culture; assay type: functional; conditions: 120 h, read-out: GI; remark: listed apart in the source
Penicillium crustosum [13] = experiment: microbe, parasite or virus in culture; assay type: functional; conditions: 120 h, read-out: GI
Trichoderma harzianum [14] = experiment: microbe, parasite or virus in culture; assay type: functional; conditions: (Pers.)-Tul, 120 h, read-out: GI; remark: listed apart in the source
Alternaria solani [15] = experiment: microbe, parasite or virus in culture; assay type: functional; conditions: 120 h, read-out: GI
Penicillium italicum [16] = experiment: microbe, parasite or virus in culture; assay type: functional; conditions: ATCC 48952, 120 h, read-out: GI; remark: listed apart in the source
Trichoderma viride [17] = experiment: microbe, parasite or virus in culture; assay type: functional; conditions: 120 h, read-out: GI
Alternaria solani [18] = experiment: microbe, parasite or virus in culture; assay type: functional; conditions: 120 h, read-out: GI; remark: listed apart in the source
Penicillium crustosum [19] = experiment: microbe, parasite or virus in culture; assay type: functional; conditions: 120 h, read-out: GI; remark: listed apart in the source
Berkeleyomyces basicola [20] = experiment: microbe, parasite or virus in culture; assay type: functional; conditions: 120 h, read-out: GI
Berkeleyomyces basicola [21] = experiment: microbe, parasite or virus in culture; assay type: functional; conditions: 120 h, read-out: GI; remark: listed apart in the source
Trichoderma viride [22] = experiment: microbe, parasite or virus in culture; assay type: functional; conditions: 120 h, read-out: GI; remark: listed apart in the source
Botrytis cinerea [23] = experiment: Antifungal activity against Botryotinia fuckeliana assessed as inhibition of pigmentation of hyphae at 200 ug/ml after 5 days by electron microscopy; assay type: functional, organism-based
In short: (§1)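 Mycelium disks (10 mm) from stationary-phase cultures were grown on cellophane over PDA at 26 ± 1 °C to log phase. They were then moved to PDA containing compound at 200 µg mL-1 from DMSO stock (final DMSO 0.1%), with 0.1% DMSO controls. Pigmentation was judged visually and photographically against untreated cultures of the same age.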

Alternaria solani [24] = experiment: Antifungal activity against Alternaria solani Nees assessed as bleaching of hyphae at 200 ug/ml after 5 days by electron microscopy; assay type: functional, organism-based
In short: as §1

Botrytis cinerea [25] = experiment: Antifungal activity against Botryotinia fuckeliana assessed as increased quantities of material in immediate layer of cell wall at 200 ug/ml after 5 days by electron microscopy; assay type: functional, organism-based
Penicillium italicum [26] = experiment: Antifungal activity against Penicillium italicum ATCC 48952 assessed as color variation of hyphae at 200 ug/ml after 5 days by electron microscopy; assay type: functional, organism-based
In short: as §1

Sclerotinia minor [27] = experiment: Antifungal activity against Sclerotinia minor assessed as color variation of hyphae at 200 ug/ml after 5 days by electron microscopy; assay type: functional, organism-based
In short: as §1

Pyricularia grisea [28] = experiment: Antifungal activity against Magnaporthe grisea assessed as bleaching of hyphae at 200 ug/ml after 5 days by electron microscopy; assay type: functional, organism-based
In short: as §1

Trichoderma harzianum [29] = experiment: Antifungal activity against Trichoderma harzianum (Pers.)-Tul assessed as color variation of hyphae at 200 ug/ml after 5 days by electron microscopy; assay type: functional, organism-based
In short: as §1

Botrytis cinerea [30] = experiment: Antifungal activity against Botryotinia fuckeliana assessed as anamalous stratification at septa at 200 ug/ml after 5 days by electron microscopy; assay type: functional, organism-based
Penicillium crustosum [31] = experiment: Antifungal activity against Penicillium crustosum assessed as color variation of hyphae at 200 ug/ml after 5 days by electron microscopy; assay type: functional, organism-based
In short: as §1

Berkeleyomyces basicola [32] = experiment: Antifungal activity against Thielaviopsis basicola Went assessed as color variation of hyphae at 200 ug/ml after 5 days by electron microscopy; assay type: functional, organism-based
In short: as §1

For `Cn1ncc2sc3nncn3c21`, the inhibition of growth at 50 µg/mL (Botrytis cinerea [1]) was 4%, the inhibition of growth at 200 µg/mL (Botrytis cinerea [2]) was 32.2% and the inhibition of growth at 10 µg/mL (Botrytis cinerea [3]) was 0%. It also gave an inhibition of growth at 10 µg/mL (Pyricularia grisea [4]) of 3%, an inhibition of growth at 200 µg/mL (Pyricularia grisea [5]) of 43.4% and an inhibition of growth at 100 µg/mL (Botrytis cinerea [6]) of 19.3%. For the same molecule, the inhibition of growth at 100 µg/mL (Pyricularia grisea [7]) was 24% and the inhibition of growth at 50 µg/mL (Pyricularia grisea [8]) was 8.2%.

`Cc1cccc2sc3nncn3c12` [TRICYCLAZOLE] showed an inhibition of growth at 50 µg/mL (Botrytis cinerea [1]) of 8.3%, an inhibition of growth at 200 µg/mL (Botrytis cinerea [2]) of 77.8% and an inhibition of growth at 100 µg/mL (Sclerotinia minor [9]) of 0%. The inhibition of growth at 100 µg/mL (Trichoderma harzianum [10]) was 20%, the inhibition of growth at 200 µg/mL (Penicillium italicum [11]) was 70.4% and the inhibition of growth at 200 µg/mL (Sclerotinia minor [12]) was 0%. It also gave an inhibition of growth at 200 µg/mL (Penicillium crustosum [13]) of 95%, an inhibition of growth at 200 µg/mL (Trichoderma harzianum [14]) of 50.2% and an inhibition of growth at 100 µg/mL (Alternaria solani [15]) of 0%. For the same molecule, the inhibition of growth at 100 µg/mL (Penicillium italicum [16]) was 20.1%, the inhibition of growth at 100 µg/mL (Trichoderma viride [17]) was 20.2% and the inhibition of growth at 10 µg/mL (Botrytis cinerea [3]) was 0%. The inhibition of growth at 200 µg/mL (Alternaria solani [18]) was 0%, the inhibition of growth at 10 µg/mL (Pyricularia grisea [4]) was 0% and the inhibition of growth at 200 µg/mL (Pyricularia grisea [5]) was 94%. The inhibition of growth at 100 µg/mL (Botrytis cinerea [6]) was 29.6%, the inhibition of growth at 100 µg/mL (Penicillium crustosum [19]) was 80.3% and the inhibition of growth at 100 µg/mL (Pyricularia grisea [7]) was 62.3%. The inhibition of growth at 100 µg/mL (Berkeleyomyces basicola [20]) was 40.1%, the inhibition of growth at 200 µg/mL (Berkeleyomyces basicola [21]) was 66.6% and the inhibition of growth at 50 µg/mL (Pyricularia grisea [8]) was 24.1%. The inhibition of growth at 200 µg/mL (Trichoderma viride [22]) was 60%.

In the case of `Cc1nn(C)c2c1sc1nncn12`, the inhibition of growth at 50 µg/mL (Botrytis cinerea [1]) is reported as 14.6%, the inhibition of growth at 200 µg/mL (Botrytis cinerea [2]) is reported as 65.4% and the Activity (Botrytis cinerea [23]) is reported as “inactive”. For the same molecule, the inhibition of growth at 100 µg/mL (Sclerotinia minor [9]) was 0%, the Activity (Alternaria solani [24]) was “Active” and the inhibition of growth at 100 µg/mL (Trichoderma harzianum [10]) was 0%. The inhibition of growth at 200 µg/mL (Penicillium italicum [11]) was 0%, the inhibition of growth at 200 µg/mL (Sclerotinia minor [12]) was 0% and the inhibition of growth at 200 µg/mL (Penicillium crustosum [13]) was 10%. For the same molecule, the inhibition of growth at 200 µg/mL (Trichoderma harzianum [14]) was 0%, the inhibition of growth at 100 µg/mL (Alternaria solani [15]) was 0% and the inhibition of growth at 100 µg/mL (Penicillium italicum [16]) was 0%. For the same molecule, the Activity (Botrytis cinerea [25]) was “Active”, the inhibition of growth at 100 µg/mL (Trichoderma viride [17]) was 0% and the Activity (Penicillium italicum [26]) was “Active”. The inhibition of growth at 10 µg/mL (Botrytis cinerea [3]) was 10.8%, the inhibition of growth at 200 µg/mL (Alternaria solani [18]) was 23.4% and the Activity (Sclerotinia minor [27]) was “Active”. For the same molecule, the Activity (Pyricularia grisea [28]) was “Active”, the inhibition of growth at 10 µg/mL (Pyricularia grisea [4]) was 12.2% and the inhibition of growth at 200 µg/mL (Pyricularia grisea [5]) was 59.1%. For the same molecule, the inhibition of growth at 100 µg/mL (Botrytis cinerea [6]) was 28.8%, the inhibition of growth at 100 µg/mL (Penicillium crustosum [19]) was 0% and the Activity (Trichoderma harzianum [29]) was “Active”. For the same molecule, the inhibition of growth at 100 µg/mL (Pyricularia grisea [7]) was 20.5%, the inhibition of growth at 100 µg/mL (Berkeleyomyces basicola [20]) was 0% and the Activity (Botrytis cinerea [30]) was “Active”. The inhibition of growth at 200 µg/mL (Berkeleyomyces basicola [21]) was 0%, the inhibition of growth at 50 µg/mL (Pyricularia grisea [8]) was 13% and the Activity (Penicillium crustosum [31]) was “Active”. For the same molecule, the inhibition of growth at 200 µg/mL (Trichoderma viride [22]) was 0% and the Activity (Berkeleyomyces basicola [32]) was “Active”.
